In ChEMBL document CHEMBL1124050, “2,4-Diamino-6,7-dimethoxyquinazolines. 4. 2-[4-(substituted oxyethoxy) piperidino] derivatives as alpha 1-adrenoceptor antagonists and antihypertensive agents” (J Med Chem, 1988):
Active and inactive are the calls of the source. The rule behind the calls is not given here.

How the values were obtained:
[1] = molecular target: T1, Adrenergic receptor alpha-2 (Rattus norvegicus) (UniProt P22086+P19328+P22909); experiment: Binding affinity for alpha-2 adrenergic receptor by displacement of [3H]clonidine at 10e-6 M from rat brain homogenate preparation; format: tissue-based
How it was run: (§1)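 Rat brain homogenate; percentage displacement of [3H]clonidine by test agent at 10⁻⁶ M; NA denotes under 50%. Mean ± SEM of at least three separate experiments, each in triplicate.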

[2] = molecular target: T2, Adrenergic receptor alpha-1 (Rattus norvegicus, UniProt P15823+P23944+P43140); experiment: Binding affinity for alpha-1 adrenergic receptor by displacement of [3H]-prazosin from rat brain homogenate preparation; format: tissue-based
T2 sequence (P15823 whole entry): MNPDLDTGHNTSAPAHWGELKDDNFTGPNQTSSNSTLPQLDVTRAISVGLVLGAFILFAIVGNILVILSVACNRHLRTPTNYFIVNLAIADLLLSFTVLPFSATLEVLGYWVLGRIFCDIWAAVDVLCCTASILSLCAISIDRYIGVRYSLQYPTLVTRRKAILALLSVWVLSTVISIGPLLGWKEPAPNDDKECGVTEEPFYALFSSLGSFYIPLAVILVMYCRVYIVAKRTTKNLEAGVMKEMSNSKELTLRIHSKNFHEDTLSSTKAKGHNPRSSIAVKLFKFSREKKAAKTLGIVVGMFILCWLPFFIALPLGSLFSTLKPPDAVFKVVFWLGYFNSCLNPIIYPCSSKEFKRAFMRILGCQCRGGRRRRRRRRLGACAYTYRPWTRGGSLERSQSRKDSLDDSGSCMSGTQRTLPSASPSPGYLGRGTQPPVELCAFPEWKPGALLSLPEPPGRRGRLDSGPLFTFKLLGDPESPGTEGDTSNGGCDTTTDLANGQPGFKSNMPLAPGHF
T2 sequence (P23944 whole entry): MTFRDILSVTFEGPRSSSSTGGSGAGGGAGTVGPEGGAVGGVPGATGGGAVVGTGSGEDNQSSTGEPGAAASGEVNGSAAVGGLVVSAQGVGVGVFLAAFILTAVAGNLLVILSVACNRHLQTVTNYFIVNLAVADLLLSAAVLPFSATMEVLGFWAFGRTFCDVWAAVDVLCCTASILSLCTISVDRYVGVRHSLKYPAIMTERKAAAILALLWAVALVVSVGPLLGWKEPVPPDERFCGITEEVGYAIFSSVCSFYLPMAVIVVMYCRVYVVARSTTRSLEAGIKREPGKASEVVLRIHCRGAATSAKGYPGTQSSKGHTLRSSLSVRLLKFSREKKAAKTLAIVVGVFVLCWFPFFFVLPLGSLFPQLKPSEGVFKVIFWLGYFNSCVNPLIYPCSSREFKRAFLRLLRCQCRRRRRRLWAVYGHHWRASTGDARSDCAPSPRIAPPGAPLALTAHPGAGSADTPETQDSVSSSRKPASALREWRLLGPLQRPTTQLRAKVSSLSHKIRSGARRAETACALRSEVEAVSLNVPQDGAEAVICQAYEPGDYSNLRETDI
T2 sequence (P43140 whole entry): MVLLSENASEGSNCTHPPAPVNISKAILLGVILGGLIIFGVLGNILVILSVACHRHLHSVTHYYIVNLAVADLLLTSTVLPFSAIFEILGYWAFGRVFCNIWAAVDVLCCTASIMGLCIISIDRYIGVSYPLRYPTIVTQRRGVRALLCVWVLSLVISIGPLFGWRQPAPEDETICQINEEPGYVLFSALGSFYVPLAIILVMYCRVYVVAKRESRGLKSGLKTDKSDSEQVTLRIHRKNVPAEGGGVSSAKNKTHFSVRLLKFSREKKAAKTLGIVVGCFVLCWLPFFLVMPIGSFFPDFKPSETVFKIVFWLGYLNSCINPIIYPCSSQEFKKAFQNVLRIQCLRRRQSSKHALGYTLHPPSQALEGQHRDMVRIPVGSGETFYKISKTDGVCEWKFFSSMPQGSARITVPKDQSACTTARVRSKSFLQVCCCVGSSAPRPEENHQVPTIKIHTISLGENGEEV

Rattus norvegicus [3] = experiment: Antihypertensive activity in spontaneously hypertensive rats (SHR) at 5 mg/kg dose (po) after 1 h; format: functional
How it was run: (§2)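 Spontaneously hypertensive rats given 5 mg/kg orally; blood pressure measured, with percentage reduction determined at 1 and 6 h after dosing.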

Rattus norvegicus [4] = experiment: Antihypertensive activity in spontaneously hypertensive rats (SHR) at 5 mg/kg dose (po) after 6 h; format: functional; how it was run: as §2
Oryctolagus cuniculus [5] = species: Oryctolagus cuniculus; experiment: Concentration producing a 40% increase in [3H]- overflow in rabbit pulmonary artery (Functional alpha-antagonist activity);EC40-pre, NA=indicates no activity at 10e-5 M.
Oryctolagus cuniculus [6] = species: Oryctolagus cuniculus; experiment: Concentration producing a 40% reduction in contractile response in rabbit pulmonary artery (Functional alpha-antagonist activity); EC40-post
Oryctolagus cuniculus [7] = species: Oryctolagus cuniculus; experiment: Concentration producing a 40% increase in [3H]- overflow in rabbit pulmonary artery (Functional alpha-antagonist activity); EC40-pre NA=indicates no activity at 10e-5 M.
[8] = molecular target: T1, Adrenergic receptor alpha-2 (Rattus norvegicus); experiment: Binding affinity for alpha-2 adrenergic receptor by displacement of [3H]clonidine at 10e-6 M from rat brain homogenate preparation; NA=indicates less than 50%; format: tissue-based; how it was run: as §1
[9] = molecular target: T1, Adrenergic receptor alpha-2 (Rattus norvegicus); experiment: Binding affinity for alpha-2 adrenergic receptor by displacement of [3H]clonidine at 10e-6 M from rat brain homogenate preparation; indicates less than 50%; format: tissue-based; how it was run: as §1
Oryctolagus cuniculus [10] = species: Oryctolagus cuniculus; experiment: Concentration producing a 40% increase in [3H]- overflow in rabbit pulmonary artery (Functional alpha-antagonist activity)
Oryctolagus cuniculus [11] = species: Oryctolagus cuniculus; experiment: Concentration producing a 40% reduction in contractile response in rabbit pulmonary artery (Functional alpha-antagonist activity)
Oryctolagus cuniculus [12] = species: Oryctolagus cuniculus; experiment: Concentration producing a 40% increase in [3H]- overflow in rabbit pulmonary artery (Functional alpha-antagonist activity)d; NA= indicates no activity at 10e-5 M.

| Structure (SMILES) | Displacement [1] [%] | Ki [2] [nM] | Reduction (Rattus norvegicus [3]) [%] | Reduction (Rattus norvegicus [4]) [%] | EC40 (Oryctolagus cuniculus [5]) | EC40 (Oryctolagus cuniculus [6]) [nM] | EC40 (Oryctolagus cuniculus [7]) | Displacement [8] [%] | Displacement [9] [%] | EC40 (Oryctolagus cuniculus [10]) [nM] | EC40 (Oryctolagus cuniculus [11]) [nM] | EC40 (Oryctolagus cuniculus [12]) |
| --- | --- | --- | --- | --- | --- | --- | --- | --- | --- | --- | --- | --- |
| COc1cc2nc(N3CCC(OCC(C)O)CC3)nc(N)c2cc1OC (stereo unspecified) | 55 | 3.52 | 30 | 19 | – | – | – | – | – | – | – | – |
| COc1cc2nc(N3CCC(OCCOc4ccccc4)CC3)nc(N)c2cc1OC | 79.3 | 0.48 | 26 | 18 | inactive | 44 | – | – | – | – | – | – |
| COc1cc2nc(N3CCC(OCC(C)(C)OC)CC3)nc(N)c2cc1OC | 75.7 | 1.14 | 20 | 9 | – | – | – | – | – | – | – | – |
| COc1cc2nc(N3CCC(OCC(C)(C)O)CC3)nc(N)c2cc1OC | 61.7 | 1.28 | 40 | 22 | – | – | – | – | – | – | – | – |
| CCOCCOC1CCN(c2nc(N)c3cc(OC)c(OC)cc3n2)CC1 | 65.3 | 1.81 | 22 | 20 | – | 38 | inactive | – | – | – | – | – |
| COc1cc2nc(N3CCC(OCCO)CC3)nc(N)c2cc1OC | – | 2.2 | 8 | 10 | – | – | – | < 50 | – | – | – | – |
| CCOCC(OC1CCN(c2nc(N)c3cc(OC)c(OC)cc3n2)CC1)c1ccccc1 (stereo unspecified) | – | 10 | 24 | 19 | – | – | – | – | < 50 | – | – | – |
| COc1cc2nc(N3CCC(OCC(O)c4ccccc4)CC3)nc(N)c2cc1OC (stereo unspecified) | 91 | 0.15 | 26 | 16 | – | – | – | – | – | – | – | – |
| COCCOC1CCN(c2nc(N)c3cc(OC)c(OC)cc3n2)CC1 | 53 | 2.12 | 57 | 28 | – | – | – | – | – | – | – | – |
| COc1cc2nc(N3CCN(C(=O)c4ccco4)CC3)nc(N)c2cc1OC [PRAZOSIN] | – | – | 33 | 29 | – | – | – | – | – | 1300 | 4.5 | – |
| CCOC(C)COC1CCN(c2nc(N)c3cc(OC)c(OC)cc3n2)CC1 (stereo unspecified) | 74.3 | 0.99 | 43 | 20 | – | – | – | – | – | – | – | – |
| CCCCOCCOC1CCN(c2nc(N)c3cc(OC)c(OC)cc3n2)CC1 | 76 | 1.03 | 27 | 20 | – | – | – | – | – | – | – | – |
| COc1cc2nc(N3CCC(OCC(C)OC)CC3)nc(N)c2cc1OC (stereo unspecified) | 68.7 | 1.41 | 34 | 16 | – | – | – | – | – | – | – | – |
| CCOC(C)(COC1CCN(c2nc(N)c3cc(OC)c(OC)cc3n2)CC1)c1ccccc1 (stereo unspecified) | 97.5 | 0.15 | 20 | 13 | – | – | – | – | – | – | 15 | inactive |
| CCOC(COC1CCN(c2nc(N)c3cc(OC)c(OC)cc3n2)CC1)c1ccccc1 (stereo unspecified) | 84.5 | 0.52 | 16 | 12 | – | – | – | – | – | – | – | – |
| COc1cc2nc(N3CCC(OCCOC(C)C)CC3)nc(N)c2cc1OC | 73.4 | 0.67 | 26 | 15 | – | – | – | – | – | – | – | – |
| COc1cc2nc(N3CCC(OCCOC4CCCC4)CC3)nc(N)c2cc1OC | – | – | 20 | 11 | – | – | – | – | – | – | – | – |
| COc1cc2nc(N3CCC(OCC(C)(O)c4ccccc4)CC3)nc(N)c2cc1OC (stereo unspecified) | 97 | 0.62 | 23 | 20 | – | – | – | – | – | – | – | – |
